Published values pooled from the literature.
Each line is one published result; the experiments were not run side by side.
Cell line: SK-OV-3

COc1cccc2c1C(=O)c1c(O)c3c(c(O)c1C2=O)C[C@@](O)(C(=O)CO)C[C@@H]3O[C@H]1C[C@H](N)[C@H](O)[C@H](C)O1
IC50 (cell growth or viability; SRB): 25.8 µM

Cn1ncnc1[C@H]1c2n[nH]c(=O)c3cc(F)cc(c23)N[C@@H]1c1ccc(F)cc1
IC50 (colony formation): 0.0234 µM

COc1ccc(C(=O)/C=C/c2ccc3ccccc3c2)cc1S(N)(=O)=O
inhibition (cell growth or viability; SRB; 10 µM): 77%

Cc1ccc(-c2ccc(O)cc2)c(C(=C2C=CC(=O)C=C2)c2ccc(O)cc2)c1C#Cc1ccc(O)cc1
IC50 (cell growth or viability; MTT; 48 h): 18.6 µM

COc1ccc(C(=O)/C=C/c2cccc(Cl)c2)cc1S(N)(=O)=O
GI50 (cell growth or viability; SRB; 48 h): 6.2 µM

O=C1Nc2ccccc2C1=NNc1nnc2n1N=C(c1ccccc1)CS2
inhibition (cell growth or viability; SRB; 10 µM): 11%

COc1ccc(-c2ccc(-c3ccc(C(=N)N)nc3)s2)cc1
GI50 (cell growth or viability; SRB): 1.7 µM

COc1cc(Nc2nccc(-c3cnn4nc(OC)ccc34)n2)cc(C(F)(F)F)c1
IC50 (cell growth or viability; ATP luminescence): 0.16 µM

CC/C(=C(\c1ccccc1)c1ccc(OCCN(C)C)cc1)c1ccccc1
EC90 (cell growth or viability; ATP luminescence; 72 h): 17.4 µM

COc1cccc(Oc2ccccc2NC(=O)CNC(=O)c2cccc3ccccc23)c1
GI50 (cell growth or viability; SRB; 48 h): 0.49 µM

COc1ccc(C(=O)/C=C/c2ccc(Cl)c(Cl)c2)cc1S(N)(=O)=O
inhibition (cell growth or viability; SRB; 10 µM): 48%

C[C@]12CC[C@@H]3c4ccc(O)cc4CC[C@H]3[C@@H]1CC[C@@H]2O
EC50 (cell growth or viability; ATP luminescence; 72 h): 18.1 µM

COc1ccc(C(=O)/C=C/c2ccccc2Br)cc1S(N)(=O)=O
GI50 (cell growth or viability; SRB; 48 h): 12.9 µM

S=C([S][Au-][P+](CCCCCC[P+]([Au-][S]C(=S)n1cccn1)(c1ccccc1)c1ccccc1)(c1ccccc1)c1ccccc1)n1cccn1
GI50 (cell growth or viability): 2.06 µM

COc1ccc(C(=O)/C=C/c2c(F)cccc2Cl)cc1S(N)(=O)=O
inhibition (cell growth or viability; SRB; 10 µM): 73%

COc1ccc(-c2ccc(-c3ccc(C(=N)N)nc3)s2)cc1Cl
GI50 (cell growth or viability; SRB): 1.75 µM

COc1ccc(C(=O)/C=C/c2cccnc2)cc1S(N)(=O)=O
GI50 (cell growth or viability; SRB; 48 h): 16.6 µM

COc1cc(CNC(=O)CCCC/C=C/C(C)C)ccc1O
IC50 (cell growth or viability; SRB): 22 µM
